Measurements from publication PMC3074353 (Biochemistry, 2011).
Like-named read-outs stand apart in the source and are kept apart here.

Columns and labels:
[1] = test system: catalytic domain of SHP-1 [SHP-1(ΔSH2)]; test: PTP activity assay with synthetic pY peptides as substrates, SHP-1; format: biochemical; conditions: for Km / kcat/KM: same buffer pH 7.4, three or more independent experiments; for Km: mean ± SD
[2] = test system: catalytic domain of SHP-2 [SHP-2(ΔSH2)]; test: PTP activity assay with synthetic pY peptides as substrates, SHP-2; format: biochemical; conditions: for Km / kcat/KM: same buffer pH 7.4, three or more independent experiments; for Km: mean ± SD
[3] = molecular target: T1, RPTPα (amino acids 224–802) (Homo sapiens, UniProt P18433); test: PTP activity assay with synthetic pY peptides as substrates, RPTPα; format: biochemical; conditions: for Km: same buffer pH 7.4, mean ± SD, three or more independent experiments; for kcat/KM: same buffer pH 7.4, three or more independent experiments
[4] = molecular target: T1, RPTPα (amino acids 224–802); conditions: literature value, ref [20]; cited from earlier work
[5] = molecular target: T2, PTP1B (amino acids 1–321) (Homo sapiens, UniProt P18031); test: PTP activity assay with synthetic pY peptides as substrates, PTP1B; format: biochemical
T2 sequence (P18031 1-321): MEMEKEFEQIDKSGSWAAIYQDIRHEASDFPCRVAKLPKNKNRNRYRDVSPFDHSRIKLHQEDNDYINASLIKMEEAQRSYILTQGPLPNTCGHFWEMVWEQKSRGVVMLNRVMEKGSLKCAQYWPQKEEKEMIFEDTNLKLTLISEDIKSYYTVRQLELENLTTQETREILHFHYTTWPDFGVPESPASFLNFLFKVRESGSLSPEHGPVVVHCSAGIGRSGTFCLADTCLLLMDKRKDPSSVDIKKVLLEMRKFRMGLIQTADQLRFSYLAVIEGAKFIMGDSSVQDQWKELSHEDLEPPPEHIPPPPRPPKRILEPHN
Procedure, shortened: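 PTP1B catalytic fragment (residues 1–321) expressed in E. coli, quantified by Bradford against BSA. For alanine-scan peptides, kinetic constants came from fitting progress curves to the integrated Michaelis–Menten equation.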

[6] = molecular target: T2, PTP1B (amino acids 1–321); conditions: ref [36], cited from earlier work

Chain of catalytic domain of SHP-1 [SHP-1(ΔSH2)] (P29350 244-515 limits assumed, stated change not applied): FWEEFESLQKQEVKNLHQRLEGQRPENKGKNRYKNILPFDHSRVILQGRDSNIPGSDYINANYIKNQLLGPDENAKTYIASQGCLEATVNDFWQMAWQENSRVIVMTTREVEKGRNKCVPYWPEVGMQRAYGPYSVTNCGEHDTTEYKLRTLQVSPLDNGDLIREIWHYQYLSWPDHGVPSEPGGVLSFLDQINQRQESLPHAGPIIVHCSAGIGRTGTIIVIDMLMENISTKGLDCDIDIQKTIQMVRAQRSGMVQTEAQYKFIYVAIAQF

| Molecule | Km ([1]; SHP-1) [µM] | kcat/KM ([1]; SHP-1) [M⁻¹ s⁻¹] | Km ([2]; SHP-2) [µM] | kcat/KM ([2]; SHP-2) [M⁻¹ s⁻¹] | other results |
| --- | --- | --- | --- | --- | --- |
| Ac-FDIDIpYAA-NH2 | 13 ± 1 | 2.5e+06 | 39 ± 5 | 770000 | – |
| Ac-SASASpYSASA-NH2 | 1990 ± 420 | 13000 | 2300 ± 400 | 18000 | Km [3]: 530 ± 150 µM; kcat/KM [3]: 43000 M⁻¹ s⁻¹ |
| DFEDFpYAA | – | – | 23 ± 2 | 1.6e+06 | – |
| Ac-AKFEDTpYAA-NH2 | 58 ± 13 | 340000 | – | – | – |
| DAEDFpYAA | – | – | 28 ± 3 | 1.1e+06 | – |
| Ac-EIFDFpYAA-NH2 | 27 ± 4 | 1.2e+06 | 54 ± 6 | 480000 | – |
| Ac-AVWEFpYpYAA-NH2 | 7.5 ± 2 | 3.3e+06 | – | – | – |
| TSTEPQpYQPGENL | – | – | – | – | Km [4]: 1160 ± 140 µM; kcat [4]: 8.9 ± 0.5 s⁻¹; kcat/KM [4]: 7700 M⁻¹ s⁻¹ |
| Ac-ARKRIpYAA-NH2 | – | – | – | – | Km [3]: 490 ± 30 µM; kcat/KM [3]: 80000 M⁻¹ s⁻¹; kcat/KM value [5]: > 10^5 M^−1 s^−1 |
| Ac-RRISTpYAA-NH2 | – | – | – | – | Km [3]: 1200 ± 100 µM; kcat/KM [3]: 41000 M⁻¹ s⁻¹; kcat/KM value [5]: > 10^5 M^−1 s^−1 |
| Ac-RTLAApYAAAA-NH2 | – | – | – | – | kcat/KM value [5]: 510000 M⁻¹ s⁻¹ |
| O=[N+]([O-])c1ccc(OP(=O)(O)O)cc1 [pNPP, reference compound] | – | – | – | – | Km [3]: 2700 ± 300 µM; kcat/KM [3]: 190 M⁻¹ s⁻¹ |
| Ac-DWEDFpYAA-NH2 | – | – | 17 ± 2 | 1.7e+06 | – |
| EADTApYAA | – | – | – | – | Km [3]: 1400 ± 100 µM; kcat/KM [3]: 19000 M⁻¹ s⁻¹ |
| Ac-RTLAApYEEVH-NH2 | – | – | – | – | kcat/KM value [5]: 840000 M⁻¹ s⁻¹ |
| TATEPQpYQPGENL | – | – | – | – | Km [4]: 1070 ± 30 µM; kcat [4]: 9.7 ± 0.2 s⁻¹; kcat/KM [4]: 9100 M⁻¹ s⁻¹ |
| Ac-AAAAApYEEVH-NH2 | – | – | – | – | kcat/KM [3]: 39000 M⁻¹ s⁻¹ |
| WDEDFpYRWKF | 150 ± 15 | 280000 | 210 ± 35 | 340000 | – |

| Molecule | Km ([1]; SHP-1) [µM] | kcat/KM ([1]; SHP-1) [M⁻¹ s⁻¹] | Km ([2]; SHP-2) [µM] | kcat/KM ([2]; SHP-2) [M⁻¹ s⁻¹] | other results |
| --- | --- | --- | --- | --- | --- |
| Ac-AAAApYAAAA-NH2 | – | – | – | – | kcat/KM ([6]; literature value): 1.3 ^b μM^−1 s^−1; kcat/KM value [6]: 1.3e+06 M⁻¹ s⁻¹ |
| LIEDNEpYTARQGA | – | – | – | – | Km [4]: 770 ± 20 µM; kcat [4]: 8.3 ± 0.2 s⁻¹; kcat/KM [4]: 11000 M⁻¹ s⁻¹ |
| Ac-WDEDFpYSASA-NH2 | 53 ± 10 | 700000 | 46 ± 10 | 1.1e+06 | kcat/KM [3]: 69000 M⁻¹ s⁻¹; increase of kcat/KM relative to Ac-SASASpYSASA-NH2 ([1]; SHP-1): 54 fold; increase of kcat/KM relative to Ac-SASASpYSASA-NH2 ([2]; SHP-2): 61 fold; higher activity of SHP-2 than of SHP-1 (kcat/KM ratio) ([2]; SHP-2 versus SHP-1): 1.6 fold |
| Ac-ASSDDpYAA-NH2 | – | – | – | – | kcat/KM [3]: 13000 M⁻¹ s⁻¹ |
| Ac-FYDIDpYAA-NH2 | 28 ± 2 | 2.4e+06 | 66 ± 13 | 750000 | – |
| Ac-WAGDDpYAA-NH2 | 45 ± 5 | 1.3e+06 | 68 ± 15 | 530000 | higher reactivity to SHP-1 than to SHP-2 (kcat/KM ratio) ([1]; SHP-1 versus SHP-2): 2.5 fold |
| Ac-WDEDFpYDWEF-NH2 | 3.2 ± 0.3 | 2.3e+07 | 6.3 ± 0.4 | 6.8e+06 | kcat/KM value ([1]; SHP-1): 2.3e+07 M⁻¹ s⁻¹; increase of activity relative to peptide 6 (Ac-WDEDFpYSASA-NH2) ([2]; SHP-2, C-terminal SASA replaced by acidic motif DWEF): 6.2 fold |
| Ac-SASASpYDWEF-NH2 | 48 ± 9 | 250000 | 180 ± 7 | 190000 | increase of kcat/KM relative to Ac-SASASpYSASA-NH2 ([1]; SHP-1): 19 fold; increase of kcat/KM relative to Ac-SASASpYSASA-NH2 ([2]; SHP-2): 10 fold |
| ADEDFpYAA | – | – | 34 ± 2 | 820000 | – |
| Ac-RTLAApYRFQK-NH2 | – | – | – | – | kcat/KM value [5]: 220000 M⁻¹ s⁻¹ |
| FDEDFpYAA | – | – | 31 ± 6 | 1e+06 | – |
| Ac-WDEDFpYAA-NH2 | – | – | 43 ± 2 | 1.1e+06 | – |
| Ac-ApYpYWTApYAA-NH2 | – | – | – | – | kcat/KM value [5]: 1.51e+07 M⁻¹ s⁻¹ |
| AYTEpYTpYAA | 9.1 ± 1 | 1.9e+06 | – | – | – |
| Ac-AAAAApYRHRR-NH2 | – | – | – | – | Km [3]: 2600 ± 200 µM; kcat/KM [3]: 12000 M⁻¹ s⁻¹; kcat/KM value [5]: > 10^5 M^−1 s^−1 |
| O=P(O)(O)Oc1ccccc1 [Phenyl phosphate, reference compound] | – | – | – | – | kcat/KM [3]: 20 M⁻¹ s⁻¹ |
| WRKRFpYDWEF | 780 ± 640 | 2200 | 560 ± 140 | 2300 | – |
